Measurements taken from ChEMBL document CHEMBL1143620, “Discovery of diphenyloxazole and Ndelta-Z-ornithine derivatives as highly potent and selective human prostaglandin EP(4) receptor antagonists” (J Med Chem, 2005).

What was measured:
[1] = target: Prostacyclin receptor (Homo sapiens, UniProt P43119); assay: Inhibition of [3H]iloprost binding to human prostanoid IP receptor
[2] = target: T1, Prostaglandin E2 receptor EP3 subtype (Homo sapiens, UniProt P43115); assay: Inhibition of [3H]PGE-2 binding to human prostanoid EP3 receptor
T1 sequence (P43115 whole entry): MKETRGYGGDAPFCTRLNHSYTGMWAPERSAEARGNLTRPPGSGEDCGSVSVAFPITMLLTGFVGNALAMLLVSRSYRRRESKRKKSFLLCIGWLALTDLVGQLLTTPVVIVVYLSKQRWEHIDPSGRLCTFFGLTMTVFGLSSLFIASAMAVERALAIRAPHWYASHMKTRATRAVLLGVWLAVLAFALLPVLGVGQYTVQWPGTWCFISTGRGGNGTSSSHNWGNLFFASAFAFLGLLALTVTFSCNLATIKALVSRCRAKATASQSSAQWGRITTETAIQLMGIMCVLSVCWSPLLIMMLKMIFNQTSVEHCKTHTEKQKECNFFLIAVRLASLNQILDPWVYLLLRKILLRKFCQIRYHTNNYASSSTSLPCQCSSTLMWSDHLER

[3] = target: Prostaglandin E2 receptor EP4 subtype (Homo sapiens, UniProt P35408); assay: Inhibition of [3H]PGE-2 binding to human prostanoid EP4 receptor
[4] = target: T2, Prostaglandin E2 receptor EP1 subtype (Homo sapiens, UniProt P34995); assay: Inhibition of [3H]-PGE-2 binding to human prostanoid EP1 receptor
T2 sequence (P34995 whole entry): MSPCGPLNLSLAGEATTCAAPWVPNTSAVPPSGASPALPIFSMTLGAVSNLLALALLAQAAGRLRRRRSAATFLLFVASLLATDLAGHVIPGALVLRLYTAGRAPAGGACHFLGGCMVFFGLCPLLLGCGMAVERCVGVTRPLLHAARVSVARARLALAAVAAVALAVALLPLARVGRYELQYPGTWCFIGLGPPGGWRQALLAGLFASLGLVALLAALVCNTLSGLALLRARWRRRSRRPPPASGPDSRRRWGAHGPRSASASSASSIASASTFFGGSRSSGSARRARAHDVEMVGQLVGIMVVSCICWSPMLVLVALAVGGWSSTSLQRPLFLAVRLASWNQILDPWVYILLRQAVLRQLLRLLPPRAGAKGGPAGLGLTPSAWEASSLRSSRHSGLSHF

[5] = Half life in rat after iv administration (n=2-3); assay type: ADME, organism-based; conditions: in vivo
[6] = target: Prostaglandin F2-alpha receptor (Homo sapiens, UniProt P43088); assay: Inhibition of [3H]PGF-2 binding to human prostanoid FP receptor
[7] = target: Prostaglandin E2 receptor EP4 subtype (Rattus norvegicus, UniProt P43114); assay: Inhibition of rat prostanoid EP4 receptor
[8] = target: T3, Prostaglandin D2 receptor (Homo sapiens, UniProt Q13258); assay: Inhibition of [3H]PGD-2 binding to human prostanoid DP receptor
T3 sequence (Q13258 whole entry): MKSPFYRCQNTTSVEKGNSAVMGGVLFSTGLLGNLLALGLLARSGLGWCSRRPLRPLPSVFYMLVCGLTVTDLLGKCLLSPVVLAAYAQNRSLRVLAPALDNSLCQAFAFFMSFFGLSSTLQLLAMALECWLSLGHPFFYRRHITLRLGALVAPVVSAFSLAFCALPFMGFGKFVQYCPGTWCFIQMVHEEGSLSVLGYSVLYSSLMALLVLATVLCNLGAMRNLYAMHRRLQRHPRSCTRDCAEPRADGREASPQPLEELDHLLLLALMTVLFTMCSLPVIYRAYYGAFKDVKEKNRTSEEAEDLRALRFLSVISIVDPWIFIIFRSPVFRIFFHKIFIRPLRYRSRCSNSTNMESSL

[9] = Clearance in dog after iv administration (n=2-3); assay type: ADME, organism-based, Canis lupus familiaris; conditions: in vivo
[10] = target: T4, Thromboxane A2 receptor (Homo sapiens, UniProt P21731); assay: Inhibition of [3H]SQ-29,548 binding to human prostanoid TP receptor
T4 sequence (P21731 whole entry): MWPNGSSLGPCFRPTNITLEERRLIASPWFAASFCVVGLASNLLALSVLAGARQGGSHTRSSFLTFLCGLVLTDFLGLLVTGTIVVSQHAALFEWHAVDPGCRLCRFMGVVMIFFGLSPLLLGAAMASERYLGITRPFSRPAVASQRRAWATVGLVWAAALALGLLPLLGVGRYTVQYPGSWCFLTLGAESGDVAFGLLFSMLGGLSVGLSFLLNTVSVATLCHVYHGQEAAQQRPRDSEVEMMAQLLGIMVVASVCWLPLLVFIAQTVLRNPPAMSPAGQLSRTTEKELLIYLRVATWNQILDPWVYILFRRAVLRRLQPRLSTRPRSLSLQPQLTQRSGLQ

[11] = Half life in dog after iv administration (n=2-3); assay type: ADME, organism-based, Canis lupus familiaris; conditions: in vivo
[12] = Maximal plasma concentration in dogs after 3.2 mg/kg oral dose, n=3; assay type: ADME, organism-based, Canis lupus familiaris; parameters: dose 3.2 mg/kg, route oral; conditions: dog
Procedure, shortened: (§1)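 Single oral doses, n = 3 animals per dose. Peak plasma level reported in ng/mL, with oral bioavailability given as F (%). Values are mean ± SE.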

[13] = Bioavailability in rat (dose 10 mg/kg p.o.); assay type: ADME, organism-based; conditions: in vivo, po
[14] = Maximal plasma concentration in rats after 10 mg/kg oral dose n=3; assay type: ADME, organism-based; parameters: dose 10 mg/kg, route oral; conditions: rat
[15] = Clearance in rat after iv administration (n=2-3); assay type: ADME, organism-based; conditions: in vivo
[16] = target: Prostaglandin E2 receptor EP2 subtype (Homo sapiens, UniProt P43116); assay: Inhibition of [3H]PGE-2 binding to human prostanoid EP2 receptor
[17] = Bioavailability in dog at 3.2 mg/kg after po administration (n=3); assay type: ADME, organism-based, Canis lupus familiaris; conditions: in vivo; procedure, shortened: as §1
[18] = Bioavailability in dog at 0.10 mg/kg after po administration (n=3); assay type: ADME, organism-based, Canis lupus familiaris; conditions: in vivo, 0.1 mg/kg; procedure, shortened: as §1
[19] = Maximal plasma concentration in dogs after 0.1 mg/kg oral dose, n=3; assay type: ADME, organism-based, Canis lupus familiaris; parameters: dose 0.1 mg/kg, route oral; conditions: dog; procedure, shortened: as §1
[20] = Bioavailability in rat at 0.32 mg/kg after po administration (n=3); assay type: ADME, organism-based; conditions: in vivo
[21] = Bioavailability in dog at 0.32 mg/kg after po administration (n=3); assay type: ADME, organism-based, Canis lupus familiaris; conditions: in vivo; procedure, shortened: as §1
[22] = Maximal plasma concentration in dogs after 0.32 mg/kg oral dose, n=3; assay type: ADME, organism-based, Canis lupus familiaris; parameters: dose 0.32 mg/kg, route oral; conditions: dog; procedure, shortened: as §1

Chain of Prostacyclin receptor (P43119 whole entry): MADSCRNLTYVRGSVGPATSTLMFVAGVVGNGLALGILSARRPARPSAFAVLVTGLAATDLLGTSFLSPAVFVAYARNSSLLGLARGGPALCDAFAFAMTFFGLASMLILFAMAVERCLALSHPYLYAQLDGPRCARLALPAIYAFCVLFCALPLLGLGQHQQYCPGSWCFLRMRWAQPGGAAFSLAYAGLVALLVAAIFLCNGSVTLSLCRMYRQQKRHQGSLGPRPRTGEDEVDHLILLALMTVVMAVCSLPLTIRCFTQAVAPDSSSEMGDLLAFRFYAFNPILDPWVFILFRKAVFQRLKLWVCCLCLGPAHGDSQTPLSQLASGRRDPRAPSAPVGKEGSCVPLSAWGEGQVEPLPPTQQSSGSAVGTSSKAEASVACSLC
Chain of Prostaglandin E2 receptor EP4 subtype (Homo sapiens, UniProt P35408) (P35408 whole entry): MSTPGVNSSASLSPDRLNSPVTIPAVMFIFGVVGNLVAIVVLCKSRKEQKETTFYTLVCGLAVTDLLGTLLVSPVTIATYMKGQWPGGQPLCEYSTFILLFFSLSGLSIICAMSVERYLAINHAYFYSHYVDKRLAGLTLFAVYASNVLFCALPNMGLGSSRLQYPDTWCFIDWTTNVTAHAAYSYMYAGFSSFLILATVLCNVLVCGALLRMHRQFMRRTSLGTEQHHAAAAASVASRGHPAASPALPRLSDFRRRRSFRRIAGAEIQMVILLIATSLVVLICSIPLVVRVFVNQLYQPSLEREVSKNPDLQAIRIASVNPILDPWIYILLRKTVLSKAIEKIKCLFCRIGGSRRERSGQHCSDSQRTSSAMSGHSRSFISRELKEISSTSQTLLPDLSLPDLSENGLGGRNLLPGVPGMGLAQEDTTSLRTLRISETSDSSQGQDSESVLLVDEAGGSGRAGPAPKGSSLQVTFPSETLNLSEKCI
Chain of Prostaglandin E2 receptor EP2 subtype (P43116 whole entry): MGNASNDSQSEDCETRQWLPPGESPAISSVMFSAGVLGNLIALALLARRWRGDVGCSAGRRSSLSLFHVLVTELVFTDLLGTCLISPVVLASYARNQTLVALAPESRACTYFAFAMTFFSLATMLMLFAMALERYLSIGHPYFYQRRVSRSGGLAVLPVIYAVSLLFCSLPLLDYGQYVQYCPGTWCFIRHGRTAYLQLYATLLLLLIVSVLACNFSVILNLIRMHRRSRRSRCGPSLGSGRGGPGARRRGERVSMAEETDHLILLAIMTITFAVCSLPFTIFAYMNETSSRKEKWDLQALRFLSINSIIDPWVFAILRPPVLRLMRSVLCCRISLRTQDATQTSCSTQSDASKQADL
Chain of Prostaglandin F2-alpha receptor (P43088 whole entry): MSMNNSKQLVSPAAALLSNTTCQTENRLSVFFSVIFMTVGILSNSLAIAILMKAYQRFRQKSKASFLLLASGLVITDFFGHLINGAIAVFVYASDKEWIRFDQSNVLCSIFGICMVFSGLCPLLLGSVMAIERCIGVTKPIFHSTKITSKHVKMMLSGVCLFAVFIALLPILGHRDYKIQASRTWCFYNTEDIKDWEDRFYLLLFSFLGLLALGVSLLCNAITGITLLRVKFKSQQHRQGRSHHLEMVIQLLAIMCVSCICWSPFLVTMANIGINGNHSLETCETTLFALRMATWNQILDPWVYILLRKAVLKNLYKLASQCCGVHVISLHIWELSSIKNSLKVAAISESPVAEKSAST
Chain of Prostaglandin E2 receptor EP4 subtype (Rattus norvegicus, UniProt P43114) (P43114 whole entry): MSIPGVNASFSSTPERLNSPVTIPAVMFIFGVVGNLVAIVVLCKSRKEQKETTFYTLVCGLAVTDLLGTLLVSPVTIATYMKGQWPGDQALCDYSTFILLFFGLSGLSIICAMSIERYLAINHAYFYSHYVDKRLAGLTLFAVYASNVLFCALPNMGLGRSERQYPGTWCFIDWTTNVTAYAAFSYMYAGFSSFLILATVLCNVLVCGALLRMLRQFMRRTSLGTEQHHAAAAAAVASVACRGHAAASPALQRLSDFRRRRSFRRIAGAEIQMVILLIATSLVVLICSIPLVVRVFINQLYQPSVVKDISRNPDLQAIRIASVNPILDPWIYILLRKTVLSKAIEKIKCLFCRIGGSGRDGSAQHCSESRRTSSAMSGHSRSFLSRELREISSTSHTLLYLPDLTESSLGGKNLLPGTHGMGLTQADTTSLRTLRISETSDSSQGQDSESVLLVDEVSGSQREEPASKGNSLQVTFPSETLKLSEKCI

Row | Ki [1] [µM] | Ki [2] [µM] | Ki [3] [µM] | Ki [4] [µM] | half-life [5] [h] | Ki [6] [µM] | Ki [8] [µM] | clearance [9] [mL/min/kg] | Ki [10] [µM] | half-life [11] [h] | Ki [16] [µM] | Structure (SMILES) | other results
1 | > 3 | > 3 | 0.0003 | > 3 | 4.4 | > 3 | > 3 | 0.52 | > 3 | 5.5 | > 3 | O=C(NS(=O)(=O)Cc1ccccc1)c1cccc(C[C@@H]2CCCC=C2c2nc(-c3ccccc3)c(-c3ccccc3)o2)c1 | Ki [7]: 0.00074 µM; Cmax [12]: 8200 ng/mL; bioavailability [13]: 51%; Cmax [14]: 2100 ng/mL; clearance [15]: 10.2 mL/min/kg; bioavailability [17]: 97%
2 | > 3 | > 3 | 0.00068 | > 3 |  | > 1 | > 1 |  | > 1 |  | > 3 | O=C(NOCc1ccccc1)c1cccc(C[C@@H]2CCCC=C2c2nc(-c3ccccc3)c(-c3ccccc3)o2)c1 | 
3 |  |  | 0.08 |  |  |  |  |  |  |  |  | CN(Cc1ccccc1)C(=O)[C@H](Cc1ccccc1)NC(=O)[C@H](CCCNC(=O)OCc1ccccc1)NC(=O)c1cc2ccccc2[nH]1 | 
4 | > 1 | > 1 | 0.043 | > 1 |  | > 1 | > 1 |  | > 1 |  | > 1 | O=C(NCCC[C@H](NC(=O)c1cc2ccccc2[nH]1)C(=O)N[C@@H](Cc1ccccc1)C(=O)O)OCc1ccccc1 | 
5 | 0.61 | > 3 | 0.0055 | 2.5 | 4 | > 3 | > 3 | 0.52 | > 3 | 5.5 | > 3 | O=C(O)c1cccc(C[C@@H]2CCCC=C2c2nc(-c3ccccc3)c(-c3ccccc3)o2)c1 | bioavailability [18]: 25%; bioavailability [13]: 99%; Cmax [19]: 57.3 ng/mL; Cmax [14]: 9100 ng/mL; clearance [15]: 11.2 mL/min/kg
6 | 0.17 |  | 0.05 |  |  |  |  |  |  |  |  | O=C(O)Cc1cccc(C[C@@H]2CCCC=C2c2nc(-c3ccccc3)c(-c3ccccc3)o2)c1 | 
7 |  |  | 0.24 |  |  |  |  |  |  |  |  | O=C(O)CCCCCNC(=O)[C@@H](CCCCNC(=O)OCc1ccccc1)NC(=O)c1cc2ccccc2o1 | 
8 |  | > 1 | 1.02 |  | 6.6 |  |  | 1.59 |  | 3 |  | O=C([O-])COc1cccc(C[C@@H]2CCCC=C2c2nc(-c3ccccc3)c(-c3ccccc3)o2)c1.[Na+] | bioavailability [20]: 50%; bioavailability [21]: 72%; Cmax [22]: 592 ng/mL; Cl [15]: 17.7 mL/min/kg
9 | > 10 | > 10 | 0.00091 | > 10 |  | > 10 | > 10 |  | > 10 |  | > 10 | O=C(O)CCCCCNC(=O)[C@H](CCCNC(=O)OCc1ccccc1)NC(=O)c1cc2ccccc2o1 | Ki [7]: 0.0051 µM
10 |  |  | 0.0084 |  |  |  |  |  |  |  |  | O=C(O)CCCCCNC(=O)[C@H](CCCCNC(=O)OCc1ccccc1)NC(=O)c1cc2ccccc2o1 | 
